Activity calls are given as the source filed them. The rule behind the calls is not given here.
Tests used:
Mus musculus [1] = assay: Anticonvulsant activity in po dosed CF albino mouse assessed as protection against electroshock-induced seizure; format: functional
Procedure, shortened: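 Male CF mice were dosed orally, with the vehicle for po dosing being a 0.2% agar suspension. Protection against electroshock-induced seizures was examined at 500 mg/kg po. Activity is reported as ED50 in mg/kg po.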

Mus musculus [2] = assay: Antidepressant activity in CF albino mouse assessed as potentiation of dopa-induced response at 25 mg/kg, po relative to control; format: functional
Procedure, shortened: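 Male CF mice received 25 mg/kg orally in 0.2% agar suspension. The read-out was potentiation of the Dopa response. Results were graded on a plus-scale.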

Mus musculus [3] = assay: Central nervous system depressant activity in CF albino mouse assessed as inhibition of spontaneous motor activity at 500 mg/kg, po measured within 15 mins relative to control; format: functional; details: for inhibition in vivo at 500 mg/kg: 0.25 h
Procedure, shortened: (§1)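 Male CF mice got 500 mg/kg orally as a 0.2% agar suspension. Scoring was at peak drug effect on a 0-4+ scale. Scores were judged together from percentage inhibition of spontaneous motor activity, a ptotic index based on percentage eye closure, and the degree of sedation.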

Mus musculus [4] = assay: Antidepressant activity in CF albino mouse assessed as inhibition of reserpine-induced hypothermia at 25 mg/kg, po relative to control; format: functional
Procedure, shortened: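 Oral dosing was 25 mg/kg in 0.2% agar suspension to male CF mice. Antagonism of reserpine-induced hypothermia was measured and graded on a plus-scale.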

Mus musculus [5] = assay: Central nervous system depressant activity in po dosed CF albino mouse assessed as induction of sedation; format: functional, organism-based
Mus musculus [6] = assay: Central nervous system depressant activity in CF albino mouse assessed as induction of sedation without arousability at 500 mg/kg, po; format: functional, organism-based; set-up: dose 500 mg/kg; procedure, shortened: as §1
Mus musculus [7] = assay: Central nervous system depressant activity in CF albino mouse assessed as eye closure rate at 500 mg/kg, po relative to control; format: functional; procedure, shortened: as §1
Mus musculus [8] = assay: Toxicity in CF albino mouse assessed as mild convulsion at 500 mg/kg, po; format: organism-based; set-up: dose 500 mg/kg, route oral; details: in vivo
Mus musculus [9] = assay: Toxicity in CF albino mouse assessed as tremor at 500 mg/kg, po; format: organism-based; set-up: dose 500 mg/kg, route oral; details: in vivo
Mus musculus [10] = assay: Toxicity in CF albino mouse at 500 mg/kg, po; format: organism-based; set-up: dose 500 mg/kg, route oral; details: in vivo
Mus musculus [11] = assay: Central nervous system depressant activity in CF albino mouse assessed as induction of sedation at 500 mg/kg, po; format: functional, organism-based; set-up: dose 500 mg/kg; procedure, shortened: as §1
Mus musculus [12] = assay: Central nervous system depressant activity in CF albino mouse assessed as induction of sedation at 25 mg/kg, po; format: functional, organism-based; set-up: dose 25 mg/kg
Mus musculus [13] = assay: Central nervous system depressant activity in CF albino mouse assessed as induction of sedation with arousability at 500 mg/kg, po; format: functional, organism-based; set-up: dose 500 mg/kg; procedure, shortened: as §1

## CN1N=C(c2ccccc2)CC2=C1CC(C)(C)CC2=O
Mus musculus [1]
  ED50: inactive
Mus musculus [2]
  Activity: 26%
Mus musculus [3]
  inhibition: inactive
Mus musculus [4]
  inhibition in vivo at 25 mg/kg: 51%

## CN(C)CCN1N=C(c2ccccc2)CC2=C1CC(C)(C)CC2=O.[O-][Cl+3]([O-])([O-])O
Mus musculus [5]
  Activity: Dose-dependent effect
Mus musculus [6]
  Activity: inactive
Mus musculus [7]
  Activity: 75%
Mus musculus [8]
  Activity: Toxic
Mus musculus [1]
  ED50: 500 mg/kg
Mus musculus [2]
  Activity: 51%
Mus musculus [9]
  Activity: Toxic
Mus musculus [3]
  inhibition in vivo at 500 mg/kg: 51%
Mus musculus [4]
  inhibition in vivo at 25 mg/kg: 26%

## CC1(C)CC(=O)C2=C(C1)N(c1ccccc1)N=C(c1ccccc1)C2
Mus musculus [1]
  ED50: inactive
Mus musculus [2]
  Activity: 0%
Mus musculus [3]
  inhibition: inactive
Mus musculus [4]
  inhibition in vivo at 25 mg/kg: 26%

## CCN(CC)CCN1N=C(c2ccccc2)CC2=C1CCCC2=O.[O-][Cl+3]([O-])([O-])O
Mus musculus [10]
  Activity: Toxic
Mus musculus [1]
  ED50: 200 mg/kg
Mus musculus [2]
  Activity: 51%
Mus musculus [3]
  inhibition: inactive
Mus musculus [4]
  inhibition in vivo at 25 mg/kg: 26%

## CCN(CC)CCN1N=C(c2ccc(Br)cc2)CC2=C1CC(C)(C)CC2=O
Mus musculus [11]
  Activity: Active
Mus musculus [7]
  Activity: 50%
Mus musculus [8]
  Activity: Toxic
Mus musculus [1]
  ED50: 100 mg/kg
Mus musculus [2]
  Activity: 26%
Mus musculus [9]
  Activity: Toxic
Mus musculus [3]
  inhibition in vivo at 500 mg/kg: 26%
Mus musculus [4]
  inhibition in vivo at 25 mg/kg: 26%

## CCN(CC)CCN1N=C(c2ccccc2)CC2=C1CC(C)(C)CC2=O.[O-][Cl+3]([O-])([O-])O
Mus musculus [11]
  Activity: Active
Mus musculus [7]
  Activity: 50%
Mus musculus [8]
  Activity: Toxic
Mus musculus [1]
  ED50: 225 mg/kg
Mus musculus [2]
  Activity: 51%
Mus musculus [9]
  Activity: Toxic
Mus musculus [3]
  inhibition in vivo at 500 mg/kg: 26%
Mus musculus [4]
  inhibition in vivo at 25 mg/kg: 26%

## CN(C)CCN1N=C(c2ccc(F)cc2)CC2=C1CC(C)(C)CC2=O.O.O=C(O)C(=O)O
Mus musculus [8]
  Activity: Toxic
Mus musculus [1]
  ED50: inactive
Mus musculus [2]
  Activity: 26%
Mus musculus [9]
  Activity: Toxic
Mus musculus [3]
  inhibition: inactive
Mus musculus [4]
  inhibition in vivo at 25 mg/kg: 26%

## CCN(CC)CCN1N=C(c2ccccc2)C(C)C2=C1CC(C)(C)CC2=O.[O-][Cl+3]([O-])([O-])O (centres undefined)
Mus musculus [11]
  Activity: inactive
Mus musculus [7]
  Activity: 25%
Mus musculus [8]
  Activity: Toxic
Mus musculus [1]
  ED50: 400 mg/kg
Mus musculus [2]
  Activity: 26%
Mus musculus [9]
  Activity: Toxic
Mus musculus [3]
  inhibition in vivo at 500 mg/kg: 1%
Mus musculus [4]
  inhibition in vivo at 25 mg/kg: 0%

## CC1=NNC2=C(C1)C(=O)CC(C)(C)C2
Mus musculus [1]
  ED50: inactive
Mus musculus [2]
  Activity: 51%
Mus musculus [3]
  inhibition: inactive
Mus musculus [4]
  inhibition in vivo at 25 mg/kg: 0%

## CC1(C)CC(=O)C2=C(C1)NN=C(c1ccccc1)C2
Mus musculus [1]
  ED50: inactive
Mus musculus [2]
  Activity: 26%
Mus musculus [3]
  inhibition: inactive
Mus musculus [4]
  inhibition in vivo at 25 mg/kg: 26%

## CCN(CC)CCn1nc(C)c(=O)c2c1CC(C)(C)CC2=O
Mus musculus [1]
  ED50: inactive
Mus musculus [2]
  Activity: 26%
Mus musculus [3]
  inhibition: inactive
Mus musculus [4]
  inhibition in vivo at 25 mg/kg: 51%

## CC1(C)CC(=O)C(CC(=O)c2ccccc2)=C(NNC(=O)c2ccncc2)C1
Mus musculus [11]
  Activity: inactive
Mus musculus [7]
  Activity: 25%
Mus musculus [1]
  ED50: inactive
Mus musculus [2]
  Activity: 51%
Mus musculus [3]
  inhibition in vivo at 500 mg/kg: 1%
Mus musculus [4]
  inhibition in vivo at 25 mg/kg: 51%

## CC1(C)CC(=O)C2=C(C1)N(CCN1CCNCC1)N=C(c1ccc(F)cc1)C2.Cc1ccc(S(=O)(=O)O)cc1.O
Mus musculus [1]
  ED50: inactive
Mus musculus [2]
  Activity: 51%
Mus musculus [3]
  inhibition: inactive
Mus musculus [4]
  inhibition in vivo at 25 mg/kg: 26%

## CCN(CC)CCN1N=C(c2ccc(F)cc2)CC2=C1CC(C)(C)CC2=O
Mus musculus [6]
  Activity: inactive
Mus musculus [7]
  Activity: 75%
Mus musculus [8]
  Activity: Toxic
Mus musculus [1]
  ED50: 150 mg/kg
Mus musculus [2]
  Activity: 51%
Mus musculus [12]
  Activity: Active
Mus musculus [9]
  Activity: Toxic
Mus musculus [3]
  inhibition in vivo at 500 mg/kg: 51%
Mus musculus [4]
  inhibition in vivo at 25 mg/kg: 26%

## CN(C)CCN/N=C1/CC(C)(C)CC2=C1CC(c1ccccc1)=NN2CCN(C)C
Mus musculus [1]
  ED50: inactive
Mus musculus [3]
  inhibition: inactive

## CC1(C)CC(=O)c2cc(-c3ccccc3)nnc2C1
Mus musculus [11]
  Activity: inactive
Mus musculus [7]
  Activity: 25%
Mus musculus [8]
  Activity: Toxic
Mus musculus [1]
  ED50: 500 mg/kg
Mus musculus [2]
  Activity: 26%
Mus musculus [9]
  Activity: Toxic
Mus musculus [3]
  inhibition in vivo at 500 mg/kg: 1%
Mus musculus [4]
  inhibition in vivo at 25 mg/kg: 26%

## CCOC(=O)NNC1=C(CC(=O)c2ccccc2)C(=O)CC(C)(C)C1
Mus musculus [11]
  Activity: inactive
Mus musculus [7]
  Activity: 25%
Mus musculus [1]
  ED50: inactive
Mus musculus [2]
  Activity: 26%
Mus musculus [3]
  inhibition in vivo at 500 mg/kg: 1%
Mus musculus [4]
  inhibition in vivo at 25 mg/kg: 51%

## CC1(C)CC(=O)C2=C(C1)N(CCO)N=C(c1ccccc1)C2.Cc1ccc(S(=O)(=O)O)cc1
Mus musculus [11]
  Activity: inactive
Mus musculus [7]
  Activity: 25%
Mus musculus [1]
  ED50: inactive
Mus musculus [2]
  Activity: 51%
Mus musculus [3]
  inhibition in vivo at 500 mg/kg: 1%
Mus musculus [4]
  inhibition in vivo at 25 mg/kg: 26%

## CCN(CC)CCN1N=C(c2ccc(OC)cc2)CC2=C1CC(C)(C)CC2=O.[O-][Cl+3]([O-])([O-])O
Mus musculus [11]
  Activity: inactive
Mus musculus [7]
  Activity: 25%
Mus musculus [1]
  ED50: 300 mg/kg
Mus musculus [2]
  Activity: 26%
Mus musculus [3]
  inhibition in vivo at 500 mg/kg: 1%
Mus musculus [4]
  inhibition in vivo at 25 mg/kg: 0%

## CC1(C)CC(=O)C(CC(=O)c2ccccc2)=C(NNc2ccncc2)C1
Mus musculus [11]
  Activity: inactive
Mus musculus [7]
  Activity: 25%
Mus musculus [1]
  ED50: inactive
Mus musculus [2]
  Activity: 51%
Mus musculus [3]
  inhibition in vivo at 500 mg/kg: 1%
Mus musculus [4]
  inhibition in vivo at 25 mg/kg: 76%

## CC1(C)CC(=O)C2=C(C1)N(C(N)=O)N=C(c1ccccc1)C2
Mus musculus [1]
  ED50: inactive
Mus musculus [2]
  Activity: 51%
Mus musculus [3]
  inhibition: inactive
Mus musculus [4]
  inhibition in vivo at 25 mg/kg: 26%

## CN(C)CCN1N=C(c2ccc(Br)cc2)CC2=C1CC(C)(C)CC2=O.[O-][Cl+3]([O-])([O-])O
Mus musculus [7]
  Activity: 75%
Mus musculus [1]
  ED50: 100 mg/kg
Mus musculus [2]
  Activity: 51%
Mus musculus [3]
  inhibition in vivo at 500 mg/kg: 51%
Mus musculus [13]
  Activity: Active
Mus musculus [4]
  inhibition: inactive

## CCN(CC)CCN1N=C(c2cc(OC)c(OC)c(OC)c2)CC2=C1CC(C)(C)CC2=O.[O-][Cl+3]([O-])([O-])O
Mus musculus [1]
  ED50: inactive
Mus musculus [2]
  Activity: 26%
Mus musculus [3]
  inhibition: inactive
Mus musculus [4]
  inhibition in vivo at 25 mg/kg: 51%

## CN(C)CCCN1N=C(c2ccccc2)CC2=C1CC(C)(C)CC2=O.O.[O-][Cl+3]([O-])([O-])O
Mus musculus [11]
  Activity: inactive
Mus musculus [7]
  Activity: 25%
Mus musculus [1]
  ED50: 500 mg/kg
Mus musculus [2]
  Activity: 51%
Mus musculus [3]
  inhibition in vivo at 500 mg/kg: 1%
Mus musculus [4]
  inhibition in vivo at 25 mg/kg: 26%

## CC1(C)CC(=O)C2=C(C1)N(CCN1CCNCC1)N=C(c1ccc(Br)cc1)C2.Cl.O
Mus musculus [11]
  Activity: Active
Mus musculus [7]
  Activity: 50%
Mus musculus [1]
  ED50: inactive
Mus musculus [2]
  Activity: 0%
Mus musculus [3]
  inhibition in vivo at 500 mg/kg: 26%
Mus musculus [4]
  inhibition in vivo at 25 mg/kg: 26%

## CC1(C)CC(=O)C(CC(=O)c2ccccc2)=C(NNC(=N)N)C1
Mus musculus [11]
  Activity: inactive
Mus musculus [7]
  Activity: 25%
Mus musculus [1]
  ED50: inactive
Mus musculus [2]
  Activity: 51%
Mus musculus [3]
  inhibition in vivo at 500 mg/kg: 1%
Mus musculus [4]
  inhibition in vivo at 25 mg/kg: 76%

— ChEMBL document CHEMBL3272220, “Central nervous system active 5-oxo-1,4,5,6,7,8-hexahydrocinnolines” (J Med Chem, 1976)
